Laboratory results taken from ChEMBL document CHEMBL3272118, “Structure and tumor-promoting activity of analogues of anthralin (1,8-dihydroxy-9-anthrone)” (J Med Chem, 1978).

Legend:
Mus musculus [1] = assay: Toxicity in ICR/Ha Swiss mouse assessed as median survival time at 80 ug administered three times a week; assay type: organism-based; conditions: in vivo
Mus musculus [2] = assay: Tumor promoting activity in ICR/Ha Swiss mouse at 80 ug administered three times a week measured for 521 days; assay type: ADME, organism-based; conditions: in vivo, 12504 h
Mus musculus [3] = assay: Tumor promoting activity in ICR/Ha Swiss mouse at 124 ug administered three times a week measured for 370 days; assay type: ADME, organism-based; conditions: in vivo, 8880 h
How it was run: (§1)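 Two-stage carcinogenesis on clipped backs of female ICR/Ha Swiss mice (8 weeks, ectromelia-vaccinated): one subcarcinogenic topical dose of 7,12-dimethylbenz[a]anthracene, then repeated skin application of test agent, dosed equimolar to anthralin except where toxicity required lower, for 370 days. Tumors >1 mm persisting ≥30 days counted; carcinomas confirmed histologically at autopsy.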

Mus musculus [4] = assay: Tumor promoting activity in ICR/Ha Swiss mouse at 80 ug administered three times a week measured for 370 days; assay type: ADME, organism-based; conditions: in vivo, 8880 h; how it was run: as §1
Mus musculus [5] = assay: Tumor promoting activity in ICR/Ha Swiss mouse at 85 ug administered three times a week measured for 370 days; assay type: ADME, organism-based; conditions: in vivo, 8880 h; how it was run: as §1
Mus musculus [6] = assay: Tumor promoting activity in ICR/Ha Swiss mouse at 76 ug administered three times a week measured for 370 days; assay type: ADME, organism-based; conditions: in vivo, 8880 h; how it was run: as §1
Mus musculus [7] = assay: Tumor promoting activity in ICR/Ha Swiss mouse at 228 ug administered three times a week measured for 370 days; assay type: ADME, organism-based; conditions: in vivo, 8880 h; how it was run: as §1
Mus musculus [8] = assay: Toxicity in ICR/Ha Swiss mouse assessed as median survival time at 300 ug administered three times a week; assay type: organism-based; conditions: in vivo
How it was run: (§2)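 Female ICR/Ha Swiss mice, 8 weeks old, vaccinated against ectromelia, backs clipped. Repeated skin application after a single subcarcinogenic dose of 7,12-dimethylbenz[a]anthracene. Groups of twenty mice; test ran 521 days; median survival time recorded. Tumors >1 mm persisting ≥30 days counted; autopsy with histological confirmation.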

Mus musculus [9] = assay: Tumor promoting activity in ICR/Ha Swiss mouse at 300 ug administered three times a week measured for 521 days; assay type: ADME, organism-based; conditions: in vivo, 12504 h; how it was run: as §2
Mus musculus [10] = assay: Tumor promoting activity in ICR/Ha Swiss mouse at 75 ug administered three times a week measured for 370 days; assay type: ADME, organism-based; conditions: in vivo, 8880 h; how it was run: as §1
Mus musculus [11] = assay: Tumor promoting activity in ICR/Ha Swiss mouse at 136 ug administered three times a week measured for 370 days; assay type: ADME, organism-based; conditions: in vivo, 8880 h; how it was run: as §1
Mus musculus [12] = assay: Tumor promoting activity in ICR/Ha Swiss mouse at 15 ug administered three times a week measured for 370 days; assay type: ADME, organism-based; conditions: in vivo, 8880 h; how it was run: as §1
[13] = Metal chelating activity of the compound assessed as stability constant of metal chelate at 2 to 9 x 10^-5 M using Mg2+; assay type: physicochemical
How it was run: (§3)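 Stability constants by the Rossotti and Rossotti spectrophotometric method in dimethyl sulfoxide: eight solutions of anthralin from 2.0×10^-5 to 9.0×10^-5 M with metal acetate at matching concentrations, spectra read 400–650 nm at 25 °C.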

[14] = Metal chelating activity of the compound assessed as stability constant of metal chelate at 2 to 9 x 10^-5 M using Ca2+; assay type: physicochemical; how it was run: as §3
[15] = Metal chelating activity of the compound assessed as stability constant of metal chelate at 2 to 9 x 10^-5 M using Mn2+; assay type: physicochemical; how it was run: as §3
[16] = Metal chelating activity of the compound assessed as stability constant of metal chelate at 2 to 9 x 10^-5 M using copper; assay type: physicochemical; how it was run: as §3
[17] = Metal chelating activity of the compound assessed as stability constant of metal chelate at 2 to 9 x 10^-5 M using Zn2+; assay type: physicochemical; how it was run: as §3
[18] = Metal chelating activity of the compound assessed as metal-compound complex formation using copper; assay type: physicochemical
How it was run: (§4)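 Chelates prepared by adding 0.5 molar equiv of metal acetate in anhydrous ethanol to the ligand (2.0 mmol) dissolved in warm anhydrous ethanol. Metal:ligand ratio in dimethyl sulfoxide by Job's continuous variation: ligand (DHAQ 1.0×10^-4 M or anthralin 2.0×10^-4 M) and equimolar metal acetate mixed in nine solutions at ligand mole fractions 0.1–0.9, spectra recorded 400–650 nm.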

[19] = Metal chelating activity of the compound assessed as stability constant of metal chelate at 1 to 4.5 x 10^-5 M using Mg2+; assay type: physicochemical
How it was run: (§5)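 Spectrophotometric method of Rossotti and Rossotti in dimethyl sulfoxide: eight solutions of DHAQ from 1.0×10^-5 to 4.5×10^-5 M with metal acetate at the same concentrations, absorption spectra recorded 400–650 nm at 25 °C, stability constants calculated from these.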

[20] = Metal chelating activity of the compound assessed as stability constant of metal chelate at 1 to 4.5 x 10^-5 M using Mn2+; assay type: physicochemical; how it was run: as §5
[21] = Metal chelating activity of the compound assessed as metal-compound complex formation using Mn2+; assay type: physicochemical; how it was run: as §4
[22] = Metal chelating activity of the compound assessed as metal-compound complex formation using zinc; assay type: physicochemical; how it was run: as §4
[23] = Metal chelating activity of the compound assessed as metal-compound complex formation using Mg2+; assay type: physicochemical; how it was run: as §4
[24] = Metal chelating activity of the compound assessed as metal-compound complex formation using Ca2+; assay type: physicochemical; how it was run: as §4
[25] = Metal chelating activity of the compound assessed as stability constant of metal chelate at 1 to 4.5 x 10^-5 M using Zn2+; assay type: physicochemical; how it was run: as §5
[26] = Metal chelating activity of the compound assessed as stability constant of metal chelate at 1 to 4.5 x 10^-5 M using copper; assay type: physicochemical; how it was run: as §5
[27] = Metal chelating activity of the compound assessed as stability constant of metal chelate at 1 to 4.5 x 10^-5 M using Ca2+; assay type: physicochemical; how it was run: as §5
Mus musculus [28] = assay: Tumor promoting activity in ICR/Ha Swiss mouse at 62 ug administered three times a week measured for 370 days; assay type: ADME, organism-based; conditions: in vivo, 8880 h
How it was run: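 Female ICR/Ha Swiss mice, ectromelia-vaccinated, started at 8 weeks, backs clipped the day before treatment. Single subcarcinogenic topical dose of 7,12-dimethylbenz[a]anthracene, then repeated skin applications at doses equimolar to the positive-control promoter, over 370 days. Tumors >1 mm persisting ≥30 days were counted cumulatively and confirmed on H&E histology at autopsy. Controls received test compound alone or no treatment.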

## O=C1c2ccccc2Cc2cccc(O)c21
Mus musculus [1]
  MST: 391 days
Mus musculus [2]
  Activity: Toxic

## CC(=O)Oc1cccc2c1C(=O)c1c(cccc1OC(C)=O)C2
Mus musculus [3]
  Activity: Toxic

## O=C1c2ccccc2Cc2ccc(O)c(O)c21
Mus musculus [4]
  Activity: Non-toxic

## O=C1c2c(O)cccc2C(O)c2cccc(O)c21
Mus musculus [5]
  Activity: Non-toxic

## CC(=O)Oc1cccc2c1C(=O)C=CC2=O
Mus musculus [6]
  Activity: Toxic

## CCCCCCCCCCCCCC(=O)Oc1cccc2c1C(=O)c1c(cccc1OC(=O)CCCCCCCCCCCCC)C2
Mus musculus [7]
  Activity: Non-toxic

## CCCCCCCCCCCCCC(=O)C1c2cccc(O)c2C(=O)c2c(O)cccc21
Mus musculus [8]
  MST: 423 days
Mus musculus [9]
  Activity: Toxic

## O=C1c2ccccc2Cc2cc(O)c(O)cc21
Mus musculus [4]
  Activity: Non-toxic

## Oc1cc2cc3ccccc3cc2cc1O
Mus musculus [10]
  Activity: Non-toxic

## Oc1cccc2cc3ccccc3cc12
Mus musculus [1]
  MST: 474 days
Mus musculus [2]
  Activity: Toxic

## Oc1cccc2cc3cccc(O)c3cc12
Mus musculus [10]
  Activity: Non-toxic

## O=C1CCCc2cc3cccc(O)c3c(O)c21
Mus musculus [4]
  Activity: Non-toxic

## Oc1cccc2c1Cc1c(O)cccc1C2
Mus musculus [4]
  Activity: Non-toxic

## CCCCCCCCCCCCCC(=O)Oc1cccc2c1C(=O)C=CC2=O
Mus musculus [11]
  Activity: Non-toxic

## CC(=O)C1c2cccc(O)c2C(=O)c2c(O)cccc21
Mus musculus [12]
  Activity: Toxic

## O=C(c1ccccc1O)c1ccccc1O [2,2'-DIHYDROXYBENZPHENONE]
Mus musculus [10]
  Activity: Non-toxic

## O=C1c2c(O)cccc2Cc2cccc(O)c21 [ANTHRALIN]
[13]
  log K: 9.16
[14]
  log K: 9.06
[15]
  log K: 9.19
[16]
  log K: 9.56
[17]
  log K: 9.23
[18]
  Activity: Active

## O=C1c2cccc(O)c2C(=O)c2c(O)cccc21 [DANTHRON]
[19]
  log K: 5.53
[20]
  log K: 5.58
[21]
  Activity: Active
[22]
  Activity: Active
[23]
  Activity: Active
[24]
  Activity: Active
[25]
  log K: 5.62
[26]
  log K: 5.77
[18]
  Activity: Active
[27]
  log K: 10.03

## O=C1C=CC(=O)c2c(O)cccc21 [JUGLONE]
Mus musculus [28]
  Activity: Toxic
